This is an account of results in PubChem BioAssay.

The nature of assay [1]: S. cerevisiae growth inhibition in permissive medium (OD615), pilot counter-assay for S. cerevisiae lifespan shortening project, permissive growth control (AID 705;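 active = growth inhibition above 25% in both replicates, a cutoff set 3 SD above the mean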). The settings on record: OD615, 24 h, at 10 µM, stronger effect = higher value. Put shortly:
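System – S. cerevisiae with engineered DeaD lifespan system · Buffer or medium – SC raffinose/galactose permissive medium · Schedule – cells pre-grown 4 h, then 24 h compound exposure, 30 °C humidified · Technique – culture turbidity as optical density at 615 nm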

Assay [2] is described as follows: S. cerevisiae growth inhibition in restrictive medium, OD615, pilot screen, restrictive growth control, yeast lifespan reduction project (AID 706;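 active = growth inhibition above a set limit, 3 SD over mean compound inhibition, in both replicates, cut at about 43% in these data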;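 also: modified DeaD lifespan yeast strain shifted to restrictive glucose medium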). The conditions noted are these: OD615, 48 h, at 10 µM, stronger effect = higher value. Put shortly:
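Material: engineered S. cerevisiae DeaD strain / Medium: glucose-based CSMM-D restrictive medium / Compound: single dose of 10 µM compound final, 0.25% DMSO / Timing: 4 h pre-incubation, 48 h exposure at 30 °C / Technique: OD615 absorbance reading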

Assay [3] is described as follows: doxorubicin toxicity protection in MRP-1 cells – H69AR cells, CellTiter-Glo, duplicate, MRP-1 activator project, pilot screen (AID 807).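 Also: compound pretreatment 18-22 h then 72 h combined with doxorubicin; 0% = doxorubicin alone and 100% = vehicle without doxorubicin.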 The settings on record: H69AR viability with doxorubicin, CellTiter-Glo luminescence; at 10 µM; stronger effect = higher value. (Cellular ATP, detected with luciferase, serves as a proxy for viable cell number.)
The nature of assay [4]: viability of HCT116 without oncogenic beta-catenin – human colon tumor cells, pilot screen (AID 823;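 active = cell viability at or below a set limit in both duplicate runs, the limit being the all-compound median minus 4 SD, cut at about 23% in these data, passing the limit was not always enough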;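 also: 0% = wells killed by 20 µM Hyamine and 100% = untreated DMSO cell wells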). The settings on record: HCT116 beta-catenin knockout viability, CellTiter-Glo, 60 h; at 10 µM; stronger effect = lower value.
A short description of assay [5]: viability of PTEN-null HCT116 cells – cell-based, HCT116 clonal line, CellTiter-Glo, pilot screen (AID 824;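 active = viability at or below 27.92% in each of two runs, the all-compound median minus 4 SD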;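 also: 0% = 20 µM Hyamine control and 100% = vehicle cell control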). The settings on record: HCT116 PTEN-deleted viability, 60 h, at 10 µM, stronger effect = lower value.
Assay [6] is described as follows: RAM pathway blockade in budding yeast – dse1pr::URA3 reporter, 5-FOA selection, pilot screen (AID 869;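 active = inhibition over a set limit, the all-compound mean plus 3 SD, in both replicate runs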;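 also: 0% = DMSO wells with no growth and 100% = 10 µM 1-NA-PP1 with full growth; RAM network block rescues cells from 5-FOA so hits raise OD615 growth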). The settings on record: S. cerevisiae dse1pr::URA3 5-FOA growth, OD615, 2 d; at 10 µM; stronger effect = higher value; strain carries analog-sensitive mutant Cbk1 kinase.
A short description of assay [7]: RAM signaling pathway blockade in yeast – S. cerevisiae, Pdr1DBD-CYC8 efflux-inhibited sensitized strain, primary screen (AID 1298;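 active = RAM network inhibition above 8.4% in each of two replicates, 3 SD over the compound average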;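 also: 0% = DMSO untreated cells without growth and 100% = 10 µM 1-NA-PP1 full growth; higher means more yeast growth rescued from 5-FOA killing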). The settings on record: S. cerevisiae cbk1-as DSE1-URA3 strain, 5-FOA growth OD615, 2 d; at 50 µM; stronger effect = higher value.

Values without a mark were called inactive. Results filed as inconclusive are left out. Calls of active or inactive are those of the source.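 The calls were made as follows, unless noted: active = viability increase at or above a cutoff of the median across tested compounds plus 3 SD (cut at about 8.5% in these data, passing the limit was not always enough); inconclusive = some gains above the cutoff, reason not given; inactive = the rest.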

As for `CC(C)C(NS(=O)(=O)c1ccc2c(c1)oc(=O)n2C)C(=O)N1CCN(C2CCCCC2)CC1` (stereo not drawn), the results for the growth inhibition in assay [1] and in assay [2] were -2.87% and -9.46%, respectively. In addition, in assay [3], the viability increase is -3.02%. The viability (as a rule, a read-out of living cells in per cent, often relative to untreated cells) in assay [4] was 106%; in assay [5] it was 95.6%. Further, the inhibition (as a rule, the share of the control response that was lost under treatment) in assay [6] was 0.14%. Also, the RAM network inhibition in assay [7] is 6.54%.

In the case of `Cc1cccc(C2N(c3ccc(F)cc3)C(=O)C3CCCN32)c1` (stereo not drawn), the figures for the growth inhibition in assay [1] and in assay [2] were -1.45% and -4.47%, respectively. For the same compound, the viability increase in assay [3] was 0.04%. Also, the viability is 98.4% in assay [4] and 94.8% in assay [5]. For the same compound, in assay [6], the inhibition is 0.71%. In addition, in assay [7], the RAM network inhibition is 3.46%.

For `O=C(Nc1ccc(Br)cc1F)C1CCCN(S(=O)(=O)c2cnc[nH]2)C1` (stereo not drawn), the figures for the growth inhibition in assay [1] and in assay [2] were 2.29% and -10.9%, respectively. In assay [3], the viability increase was 2.99%. The viability in assay [4] was 92.2%; in assay [5], 98%. Also, the inhibition in assay [6] is 0.905%. Further, in assay [7], the RAM network inhibition was 5.06%.

Turning to `CCOc1ccccc1NC(=O)C1Cc2ccccc2CN1S(C)(=O)=O` (stereo not drawn), the growth inhibition in assay [1] is -8.32%; in assay [2] it was -7.46%. In assay [3], the viability increase is -5.66%. In addition, the viability was 82.9% in assay [4] and 80.6% in assay [5]. In assay [6], the inhibition is 0.37%. The RAM network inhibition in assay [7] is 3%.

As to `CCCc1[nH]nc2c1C(C1CCCCC1)C(C#N)=C(N)O2` (stereo not drawn), the results for the growth inhibition in assay [1] and in assay [2] were -4.03% and -0.785%, respectively. Besides, the viability increase in assay [3] is -6.54%. For the same compound, the viability in assay [4] was 12.5% (active); in assay [5] it was 21.4% (active). The inhibition in assay [6] is 2.06%. Also, the RAM network inhibition in assay [7] is 1.58%.

As for `CCCOc1ccc(C2c3c(oc4cc(C)c(C)cc4c3=O)C(=O)N2CCCN(C)C)cc1OCC` (stereo not drawn), the growth inhibition in assay [1] is -10.6%; in assay [2], -3.15%. Besides, the viability increase in assay [3] is -3.29%. Moreover, the viability in assay [4] was 102%; in assay [5], 97.7%. Besides, in assay [6], the inhibition is 3.69%. The RAM network inhibition in assay [7] is -0.16%.

In the case of `CCOC(=O)c1c(NC(=O)c2ccco2)sc2c1CCCC2`, the growth inhibition was -15.7% in assay [1] and -15.4% in assay [2]. Also, the viability increase in assay [3] was 1.84%. Moreover, the viability in assay [4] was 97.8%; in assay [5], 101%. The inhibition in assay [6] was 4.13%. In addition, the RAM network inhibition in assay [7] was 1.41%.

In the case of `CC1CCN(c2nc3ccccc3nc2C(C#N)S(=O)(=O)c2ccccc2)CC1` (stereo not drawn), the growth inhibition in assay [1] was -32.5%; in assay [2], -14.6%. Also, the viability increase in assay [3] is -2.55%. Besides, the viability was 91.4% in assay [4] and 95.1% in assay [5]. Besides, in assay [6], the inhibition was 1.22%. In addition, the RAM network inhibition in assay [7] was 4.37%.

Regarding `c1ccc(-c2nnn(C34CC5CC(CC(C5)C3)C4)n2)cc1`, the growth inhibition is -4.34% in assay [1] and -0.125% in assay [2]. Also, the viability increase in assay [3] was 0.19%. The figures for the viability in assay [4] and in assay [5] were 90.8% and 84.9%, respectively. The inhibition in assay [6] was 0.215%. Also, the RAM network inhibition in assay [7] was 5.67%.

On to `Cc1cccc(C)c1N1C(=O)c2ccccc2C1=O`, for which the growth inhibition in assay [1] was -6.34%; in assay [2], -3.44%. In assay [3], the viability increase is -1.87%. Besides, the figures for the viability in assay [4] and in assay [5] were 105% and 92.7%, respectively. The inhibition in assay [6] was 0.535%. Further, the RAM network inhibition in assay [7] was 2.47%.

Take `Cc1csc(=NC(=O)c2ccccc2)n1Cc1ccco1`: the growth inhibition is -16.8% in assay [1] and -36% in assay [2]. Besides, the viability increase in assay [3] was -2.24%. Also, the viability is 87.9% in assay [4] and 89.9% in assay [5]. Besides, the inhibition in assay [6] is 1.38%. The RAM network inhibition in assay [7] is 3.14%.

Take `Cc1ccc(C(=O)NCCn2cc(SCC(=O)Nc3nnc(C)s3)c3ccccc32)cc1`: the growth inhibition in assay [1] is 5.58%; in assay [2], 24.1%. The viability increase in assay [3] was 2.91%. The viability in assay [4] was 62.5%; in assay [5], 81.3%. Besides, the inhibition in assay [6] is 1.07%. For the same compound, the RAM network inhibition in assay [7] is 0.63%.

For the compound `CCC(=O)N1CCc2cc(Br)cc(S(=O)(=O)N3CCN(C(=O)c4ccco4)CC3)c21`, the values for the growth inhibition in assay [1] and in assay [2] were -4.72% and -21.7%, respectively. In assay [3], the viability increase is -1.56%. The viability in assay [4] was 91.6%; in assay [5], 95.4%. Further, the inhibition in assay [6] is 2.48%. For the same compound, in assay [7], the RAM network inhibition was 1.88%.

In the case of `Cc1onc(-c2ccccc2Cl)c1C(=O)Nc1ccccc1C(N)=O`, the growth inhibition in assay [1] was -9.31%; in assay [2], -29.5%. Besides, the viability increase in assay [3] is -3.08%. Also, the viability in assay [4] was 90.2%; in assay [5], 85.5%. Besides, the inhibition in assay [6] is 0.895%. In assay [7], the RAM network inhibition is 0.67%.

On to `CCCCC(CC)CNC(=O)c1[nH]c(C)c(C(C)=O)c1C` (stereo not drawn), for which the growth inhibition in assay [1] is 9.77%; in assay [2] it was -2.26%. Further, in assay [3], the viability increase was -1.78%. Besides, the viability in assay [4] was 41.7%; in assay [5] it was 63.8%. Further, the inhibition in assay [6] is 1.91%. In addition, the RAM network inhibition in assay [7] was 1.29%.

For `COC(=O)C1=CN(C(C)C)C=C(C(=O)OC)C1c1cccc(OC)c1`, the growth inhibition is -3.31% in assay [1] and -9.06% in assay [2]. Moreover, in assay [3], the viability increase is -4.15%. The results for the viability in assay [4] and in assay [5] were 73.8% and 63.2%, respectively. In assay [6], the inhibition was 0.405%. In assay [7], the RAM network inhibition is 5.46%.

For the compound `CC(=O)NCCn1c(C)cc2ccccc21`, the growth inhibition in assay [1] was 2.67%; in assay [2] it was -0.185%. In addition, the viability increase in assay [3] is -0.52%. Further, the viability in assay [4] was 95.3%; in assay [5], 105%. Besides, the inhibition in assay [6] was 0.97%. The RAM network inhibition in assay [7] was 0.86%.

Regarding `CCOC(=O)c1sc(NC(=O)C2CC2)cc1C`, the values for the growth inhibition in assay [1] and in assay [2] were -9.29% and -0.985%, respectively. In addition, the viability increase in assay [3] is 0.54%. The results for the viability in assay [4] and in assay [5] were 99.5% and 89.4%, respectively. For the same compound, the inhibition in assay [6] was 2.37%. Also, in assay [7], the RAM network inhibition is 0.98%.

Turning to `CCCOc1ccc(N2C(=O)CC(N3CCN(c4ccccc4OC)CC3)C2=O)cc1` (stereo not drawn), the growth inhibition is 0.31% in assay [1] and -41.2% in assay [2]. In assay [3], the viability increase is 0.03%. The viability is 97.6% in assay [4] and 90.8% in assay [5]. Also, the inhibition in assay [6] was 2.04%. In addition, the RAM network inhibition in assay [7] was 5.49%.

In the case of `O=C(CSc1nccc2ccccc12)N1CCN(c2ccccn2)CC1`, the growth inhibition in assay [1] was -3.48%; in assay [2], 8.46%. In assay [3], the viability increase was -2.78%. Besides, the viability is 97.5% in assay [4] and 99.8% in assay [5]. Also, the inhibition in assay [6] is 0.295%. Further, the RAM network inhibition in assay [7] is -0.26%.

On to `COc1ccc(C(=O)C(OC(=O)CNC(=O)c2ccco2)c2ccccc2)cc1` (stereo not drawn), for which the results for the growth inhibition in assay [1] and in assay [2] were -11.8% and 3.51%, respectively. The viability increase in assay [3] is -3.65%. Moreover, the values for the viability in assay [4] and in assay [5] were 100% and 102%, respectively. Also, the inhibition in assay [6] was 1.49%. For the same compound, the RAM network inhibition in assay [7] was 2.66%.

For `O=C(CSc1nnc(-c2ccccc2)o1)Nc1ccccc1F`, the values for the growth inhibition in assay [1] and in assay [2] were -5.54% and -2.1%, respectively. Also, in assay [3], the viability increase is -3.62%. The viability in assay [4] is 37.7%; in assay [5], 38%. The inhibition in assay [6] was 2.13%. The RAM network inhibition in assay [7] is 8.53%.

On to `Cc1ccc(C(=O)NCCCCNC(=O)c2ccc(C)o2)o1`, for which the growth inhibition was -5.8% in assay [1] and -4.64% in assay [2]. For the same compound, in assay [3], the viability increase was -1.97%. Also, the viability was 106% in assay [4] and 96.3% in assay [5]. Further, the inhibition in assay [6] was 3.56%. Moreover, the RAM network inhibition in assay [7] was 4.03%.

With `COc1ccc(NC(=O)Cc2nc3ccccc3[nH]2)cc1`, the figures for the growth inhibition in assay [1] and in assay [2] were 0.43% and 6.96%, respectively. Further, the viability increase in assay [3] is -1.06%. Besides, the viability in assay [4] was 58.9%; in assay [5], 92.5%. Further, in assay [6], the inhibition is 0.695%. Further, in assay [7], the RAM network inhibition is -1.49%.
